From PubChem
Rows were chosen to be rich in hits. Some 2.3% of all compounds tested hit in one or more screens of this group.
TRPC4 PAM = allosterically enhances the mouse TRPC4 cation channel | Q9QUQ5 | HEK293 TRPC4beta/mu-opioid, DAMGO EC20, Fluo-4 Ca2+ flux; active compounds read high | B-score at 10 µM | 310,000 compounds, 0.42% hits;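 active = B-score of calcium response area above 5 SD of library B-scores, with initial fluorescence ratio within 5 SD of library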;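 also: B-score of integrated fluorescence ratio over time as area under calcium response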
TRPC6 activator = activates the mouse TRPC6 cation channel; B-score at 10 µM; 310,000 compounds, 0.13% hits; HEK293-TRPC6 membrane potential dye fluorescence; active compounds read high;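 active = B-score of the integrated fluorescence ratio above library mean plus 3 SD, and starting fluorescence ratio within library mean plus 5 SD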;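 also: higher score means more depolarization so channel activation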
Target sequence (Q61143 whole entry, looked up): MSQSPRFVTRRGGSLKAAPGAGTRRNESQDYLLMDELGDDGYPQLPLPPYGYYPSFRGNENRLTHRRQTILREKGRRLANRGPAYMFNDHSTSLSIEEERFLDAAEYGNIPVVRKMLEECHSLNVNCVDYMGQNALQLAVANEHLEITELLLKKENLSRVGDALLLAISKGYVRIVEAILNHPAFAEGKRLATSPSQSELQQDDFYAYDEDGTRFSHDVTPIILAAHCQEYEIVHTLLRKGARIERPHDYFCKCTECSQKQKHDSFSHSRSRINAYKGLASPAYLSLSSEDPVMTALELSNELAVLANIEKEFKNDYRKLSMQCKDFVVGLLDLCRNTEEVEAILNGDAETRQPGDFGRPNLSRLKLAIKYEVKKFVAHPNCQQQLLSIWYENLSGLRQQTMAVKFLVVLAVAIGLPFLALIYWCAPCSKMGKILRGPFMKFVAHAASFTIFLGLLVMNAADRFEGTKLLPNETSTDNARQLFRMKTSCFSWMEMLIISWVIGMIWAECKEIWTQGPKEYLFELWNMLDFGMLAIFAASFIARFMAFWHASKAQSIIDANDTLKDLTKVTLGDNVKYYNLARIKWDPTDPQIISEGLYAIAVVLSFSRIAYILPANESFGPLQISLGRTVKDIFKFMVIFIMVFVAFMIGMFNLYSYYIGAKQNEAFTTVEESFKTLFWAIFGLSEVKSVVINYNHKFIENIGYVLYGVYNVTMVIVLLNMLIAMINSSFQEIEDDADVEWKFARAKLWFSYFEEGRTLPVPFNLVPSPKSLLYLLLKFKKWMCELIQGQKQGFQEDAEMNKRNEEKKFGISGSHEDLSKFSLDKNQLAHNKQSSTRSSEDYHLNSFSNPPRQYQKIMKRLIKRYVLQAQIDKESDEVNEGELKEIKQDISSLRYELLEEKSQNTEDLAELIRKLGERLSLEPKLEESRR
TRPC6 inhibitor = inhibitors of mouse TRPC6 channel; Q61143; 310,000 compounds, 1.1% hits; HEK293-TRPC6, membrane potential dye, ACh-evoked depolarization; active compounds read low; B-score at 10 µM;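 active = B-score under library mean minus 3 SD, initial fluorescence not abnormally high, positive integrated signal ratio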;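 also: B-score derived from integrated fluorescence ratio over the kinetic read; more negative B-score means stronger inhibition of depolarization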
TRPC4 block = inhibitors of mouse TRPC4 channel | 300,000 compounds, 0.39% hits | AID 2247 | B-score at 10 µM | HEK293 TRPC4beta/mu-opioid, DAMGO-evoked Fluo4 calcium flux; active compounds read low;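 active = B-score over 3 SD under the library average, no early fluorescence shift, positive overall ratio signal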
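Signal: kinetic Fluo4 fluorescence imaging of calcium influx. Material: stable TRPC4beta/mu-opioid receptor HEK293 cells. Probe or stimulus: DAMGO in two steps, submaximal then maximal.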
TRPC4 agonist = TRPC4 (mouse) channel activation. AID 2237. 310,000 compounds, 0.49% hits. Q9QUQ5. B-score at 10 µM. HEK293 TRPC4beta/mu-opioid, Fluo4 calcium fluorescence; active compounds read high;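 active = B-score above 5 SD of library B-scores, and initial fluorescence ratio not above library mean plus 5 SD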;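 also: positive B-score marks a calcium rise read as TRPC4 activation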
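Assay system: HEK293 stable line with TRPC4beta plus mu-opioid receptor; schedule: 45 min room-temperature Fluo4 loading, 110 s read; technique: kinetic Fluo4 calcium fluorescence; evaluation: integrated baseline-normalised fluorescence ratio, converted to per-well B score; controls: buffer (low) and maximal DAMGO (high)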
TRPC4 spec 2 = second check of whether TRPC6 inhibitors also affect mouse TRPC4 | shares compounds with TRPC6 inhibitor | HEK293 TRPC4/MOR, membrane potential dye fluorescence; channel activated by saturating DAMGO dose | inhibition, % at 10 µM | 920 compounds, 42% hits | AID 2776;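 active = compounds whose fluorescence signal differed from control wells by over 3 SD, either direction, in both duplicate plates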
TRPC4 spec = mouse TRPC4 off-target activity of TRPC6 inhibitors; 920 compounds, 61% hits; shares compounds with TRPC6 inhibitor; HEK293 TRPC4/mu-opioid, membrane potential fluorescence; activity change, negative = inhibition, % at 10 µM;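 active = rise or fall in signal beyond 3 SD of buffer-only wells in both replicate plates, either sign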;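 also: integrated kinetic ratio of fluorescence range over baseline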
HEK293 MPD ctr 2-1 = parental HEK293 nonspecific activity of TRPC6 inhibitors, second screen; shares compounds with TRPC6 inhibitor; AID 2779; 920 compounds, 31% hits; signal change vs control, % at 10 µM; parental HEK293 membrane potential dye fluorescence; maximal acetylcholine challenge after compound addition;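 active = membrane potential signal moving either way by over 3 SD of the maximum-effect control, in both duplicate plates, meaning non-specific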
HEK293 MPD ctr-1 = parental HEK293 nonspecific activity of TRPC6 inhibitors. shares compounds with TRPC6 inhibitor. parental HEK293 membrane potential dye fluorescence. membrane potential signal change, % at 10 µM. 920 compounds, 60% hits. AID 2780;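 active = membrane potential signal shifting up or down by more than 3 SD of buffer-only wells, on both duplicate plates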
HEK293 MPD ctr-2 = parental HEK293 nonspecific activity of TRPC6 modulators; membrane potential dye fluorescence; 2,400 compounds, 51% hits; shares compounds with TRPC6 inhibitor; membrane potential signal change, % at 10 µM;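 active = membrane potential signal moves up or down beyond 5 SD from buffer-only wells, on both duplicate plates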
HEK293 MPD ctr 2-2 = second check of TRPC6 modulator effects in parental HEK293 cells; shares compounds with TRPC6 inhibitor; membrane potential dye fluorescence; after compound, maximal acetylcholine stimulation; inhibition, % at 10 µM; 2,400 compounds, 14% hits;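 active = membrane potential signal drops by more than 5 SD from the mean control signal, in both duplicate plates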;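 also: plate controls were acetylcholine ECmax control wells for no effect and buffer only wells for full effect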
TRPC4/MOR mod = tests whether TRPC6 modulators also affect mouse TRPC4 | 2,400 compounds, 69% hits | percent change from control (negative = decrease, positive = increase), % at 10 µM | shares compounds with TRPC6 inhibitor | HEK293 TRPC4/mu-opioid, membrane potential fluorescence;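 active = membrane potential signal moved up or down beyond 5 SD of buffer control wells, in both duplicate plates, actives on both sides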;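 also: plate controls were assay buffer wells for no effect and DAMGO maximal-effect wells for full effect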
TRPC4 ctr inh 2 = mouse TRPC4 off-target activity of TRPC6 modulators, second screen; shares compounds with TRPC6 inhibitor; HEK293 TRPC4/mu-opioid, membrane potential dye fluorescence; stimulated with maximal-effect DAMGO; inhibition, % at 10 µM; 2,400 compounds, 55% hits; AID 488928;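 active = drop in membrane potential signal beyond 5 SD of the control wells in both duplicate plates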;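 also: TRPC4 counter screen for TRPC6 hits run under conditions tuned for TRPC6 not TRPC4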
TRPC6 inh conf = confirmation of mouse TRPC6 inhibitors. shares compounds with TRPC6 inhibitor. HEK293-TRPC6, membrane potential dye, ACh-evoked depolarization. inhibition, % at 10 µM. 3,300 compounds, 43% hits. AID 488960;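 active = fluorescence ratio falls more than 5 SD below the full-stimulation control mean, in both duplicate runs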;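 also: integrated fluorescence ratio of peak minus minimum over baseline after agonist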
TRPC6 act conf = mouse TRPC6 activator confirmation. HEK293-TRPC6 membrane potential dye fluorescence, FDSS. shares compounds with TRPC6 inhibitor. activation, % at 10 µM. 2,800 compounds, 11% hits. AID 488961;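 active = ratio signal rise beyond 5 SD above unstimulated control wells' mean, seen in both duplicate runs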;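 also: plate controls were buffer EC0 wells for no effect and acetylcholine ECmax response for full effect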
The depositor's hits bear a star; i = inactive; x = not tested or not shown.

SMILES	TRPC4 PAM	TRPC6 activator	TRPC6 inhibitor	TRPC4 block	TRPC4 agonist	HEK293 MPD ctr-2	HEK293 MPD ctr 2-2	TRPC4/MOR mod	TRPC4 ctr inh 2	TRPC6 inh conf	TRPC6 act conf	others
CCOC(=O)c1c(C)n(Cc2ccc(F)cc2)c2ccc(O)cc12	i	i	i	i	i	x	x	x	x	x	x
CCOc1ccc(-n2c(-c3ccoc3)nc3ccccc3c2=O)cc1	i	i	i	i	i	x	x	x	x	x	x
CCCC(CCC)C(=O)OC[N+](C)(C)CCOC(=O)C(O)(c1ccccc1)C1CCCC1 (stereo unspecified)	i	i	-11.1*	i	i	x	x	x	x	91.7%*	i	TRPC4 spec 2=i;TRPC4 spec=i;HEK293 MPD ctr 2-1=-29.0%*;HEK293 MPD ctr-1=i
COc1ccccc1CCNCc1cccc(C(F)(F)F)c1	i	i	i	i	i	x	x	x	x	x	x
CCCCCSc1cc(O)c(C(CNC)C(C)C)cc1OC (stereo unspecified)	i	i	i	i	i	x	x	x	x	x	x
O=[N+]([O-])c1ccc(N2CCCNCC2)c2ncccc12	i	i	-11.3*	i	138*	-444.5%*	110.5%*	-51.5%*	79.0%*	96.5%*	i
CCCNC(=O)N1CCC2(CC1)OCCO2	i	i	i	i	i	x	x	x	x	x	x
CC1(C(O)(C#CCN2CCCCC2)c2ccccc2)CCCC1 (stereo unspecified)	i	i	-7.06*	i	i	141.5%*	105.5%*	26.5%*	44.5%*	91.0%*	x
CCc1cc2c(N3CCN(C)CC3)ncnc2s1	i	i	i	i	i	x	x	x	x	x	x
CCCCCCC(Cl)(Cn1ccnc1)c1ccccc1 (stereo unspecified)	i	i	i	i	i	x	x	x	x	x	x
Cc1cc(Cl)ccc1C(=O)C1CCCN(C2CCSCC2)C1 (stereo unspecified)	i	i	-5.76*	i	i	174.0%*	i	31.5%*	i	i	x
Cc1cc(-c2ccccc2)cc(C)[n+]1Cc1ccccc1	i	i	i	i	106*	x	x	x	x	x	x
CC(C)(O)[C@@H]1[C@H]2OC(=O)[C@@H]1[C@]1(O)C[C@H]3O[C@]34C(=O)O[C@H]2[C@]14C (tested in a mixture with another compound)	i	i	i	i	i	x	x	x	x	x	x
O=C(c1ccc2c3c(cccc13)CC2)C1CCCN(Cc2ncc[nH]2)C1 (stereo unspecified)	i	i	i	i	46*	x	x	x	x	x	x
COc1cc2c(cc1OC)-c1c(OC)c(OC)c(OC)c3ccnc(c13)C2=O	i	i	-7.04*	i	i	-141.5%*	i	-29.0%*	73.5%*	56.5%*	i
CN1CCCC(C(O)(c2ccccc2)c2ccccc2)C1 (stereo unspecified)	i	i	i	i	i	x	x	x	x	x	x
CCn1c(=O)n(CC)c2cc([N+](=O)[O-])c(N3CCNCC3)cc21	i	i	i	i	i	x	x	x	x	x	x
COc1cc2c(cc1OC)-c1c(OC)c(OC)cc3c1C(C2)N(C)CC3 (stereo unspecified)	i	i	-5.43*	i	i	-234.5%*	i	-44.5%*	51.0%*	53.0%*	i
OCC[n+]1c2ccccc2nc2ccc(N3CCOCC3)cc21	i	i	-10*	i	i	-273.5%*	104.0%*	-47.0%*	72.0%*	82.0%*	i
Fc1ccc(C[n+]2c(-c3ccccc3)cc(-c3ccccc3)cc2-c2ccccc2)cc1	i	i	-6.91*	i	i	x	x	x	x	56.4%*	i	TRPC4 spec 2=75.0%*;TRPC4 spec=4.2%*;HEK293 MPD ctr 2-1=232.5%*;HEK293 MPD ctr-1=3.5%*
CC[C@H]1CN2CC[C@@]3(C(=O)Nc4ccccc43)[C@@H]2C[C@@H]1/C(=C\OC)C(=O)OC	i	i	i	i	i	x	x	x	x	x	x
C[N+](C)(C)CC#CCN1CCCC1=O	i	i	-5.94*	i	86*	103.0%*	60.5%*	45.0%*	i	78.5%*	x
Cn1c(=O)c2c(nc(N/N=C/c3c(O)n(-c4ccccc4)c(=S)[nH]c3=O)n2C)n(C)c1=O	i	i	i	i	i	x	x	x	x	x	x
O=C(c1ccc(C(F)(F)F)cc1)C1CCCN(C2CCSCC2)C1 (stereo unspecified)	i	i	-7.75*	i	i	x	x	x	x	i	x	TRPC4 spec 2=i;TRPC4 spec=14.6%*;HEK293 MPD ctr 2-1=i;HEK293 MPD ctr-1=8.5%*
Cc1cccc(CNCCc2c[nH]c3ccccc23)c1	i	i	i	i	i	x	x	x	x	x	x
SMILES	TRPC4 PAM	TRPC6 activator	TRPC6 inhibitor	TRPC4 block	TRPC4 agonist	HEK293 MPD ctr-2	HEK293 MPD ctr 2-2	TRPC4/MOR mod	TRPC4 ctr inh 2	TRPC6 inh conf	TRPC6 act conf	others
COc1ccc2[nH]cc(CCN(C)C)c2c1	19*	i	i	i	i	x	x	x	x	x	x
CC[N+]12CCC(CC1)C(C(O)(c1ccccc1)c1ccccc1)C2 (stereo unspecified)	i	i	-6.02*	i	i	i	i	i	i	81.5%*	i
CCCCn1c(C)c(C(=O)OCC)c2c(CN3CCOCC3)c(O)ccc21	i	i	-5.26*	i	i	-88.5%*	i	-12.5%*	66.5%*	62.5%*	i
COc1ccc(CCC(=O)NCCc2cnc[nH]2)cc1	i	i	i	i	i	x	x	x	x	x	x
CCCCn1c(C)c(C(=O)O)c2cc(OC)c3ccccc3c21	i	i	i	i	i	x	x	x	x	x	x
COc1cc(C[C@@H](C)N)c(OC)cc1I	i	i	-5.15*	i	i	i	i	i	41.5%*	41.5%*	i
